One experiment deals with A549. Briefly: Cytotoxicity against human A549 cells after 48 hrs by SRB assay. The experiment is classed as functional. Particulars: A549, 48 h. The procedure, abridged: (§1)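 Cells were grown in RPMI 1640 with 10% FBS and 2 mM L-glutamine, plated 24 h before dosing, then given continuous 48 h exposure at 0.1, 1, 10 and 100 µM in triplicate wells. Cells were fixed with cold TCA (10% final, 60 min, 4 °C), stained with 0.4% SRB in 1% acetic acid for 20 min, eluted with 10 mM Tris base, and read at 540/690 nm. GI50 was taken from [(Ti−Tz)/(C−Tz)]×100 = 50; three determinations were averaged.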
Background: In SRB staining, fixed cells bind dye roughly in proportion to their protein.

For a further experiment, the system named is HOP-62. Briefly: Cytotoxicity against human HOP62 cells after 48 hrs by SRB assay. The experiment is classed as functional. Particulars: HOP-62, 48 h. The procedure, abridged: as §1
The next experiment concerns ZR-75-1. Briefly: Cytotoxicity against human ZR-75-1 cells after 48 hrs by SRB assay. Format: functional. Particulars: ZR-75-1, 48 h. The procedure, abridged: (§2)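 Cells grown in RPMI 1640 with 10% FBS and 2 mM L-glutamine, plated and left 24 h at 37 °C/5% CO2, then exposed continuously for 48 h to 0.1, 1, 10 and 100 µM in triplicate wells. Fixed with cold TCA (10% final), stained with 0.4% SRB, eluted with 10 mM Tris base, read at 540 nm (690 nm reference). GI50 from [(Ti−Tz)/(C−Tz)]×100 = 50; mean of three determinations.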

A further experiment has as its system A2780. Kind of experiment: Cytotoxicity against human A2780 cells after 48 hrs by SRB assay. Format: functional. The conditions noted are these: A2780, 48 h. An outline of the steps:
as §1

Another experiment relates to KB. Briefly: Cytotoxicity against human KB cells after 48 hrs by SRB assay. The experiment is classed as functional. An outline of the steps: as §1
A further experiment concerns SiHa. Briefly: Cytotoxicity against human SiHa cells after 48 hrs by SRB assay. Format: functional. The procedure, abridged: as §2
Experiment [1] can be described thus: Cytotoxicity against human GURAV cells after 48 hrs by SRB assay. The experiment is classed as functional. An outline of the steps:
as §1

Experiment [2] can be described thus: Cytotoxicity against human DWD cells after 48 hrs by SRB assay. The experiment is classed as functional. The procedure, abridged: as §1
The species entered for the next experiment is Bos taurus. Kind of experiment: Inhibition of bovine tubulin at 2.5 uM after 3 hrs relative to control.
Experiment [3] in a line: Inhibition of bovine tubulin after 3 hrs. Also noted: species or system Bos taurus. An outline of the steps:
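Bovine brain tubulin purified by three polymerization/depolymerization cycles. A340 read every 2 min for 3 h at 37 °C, nocodazole as control. IC50 taken as the concentration halving assembly versus control.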

The target of another experiment is Tubulin (Homo sapiens) (UniProt P68371+Q9H4B7+P0DPH7+P68366+Q13509+Q71U36+P04350+Q3ZCM7+P07437+P68363+Q9BQE3+Q6PEY2+Q13885+Q9BVA1+Q9BUF5). Briefly: Inhibition of tubulin polymerization in human MCF7 cells at 2.5 uM by immunohistochemistry. Format: cell-based. An outline of the steps: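 MCF7 cells on glass cover slips exposed 48 h to 2.5 µM. Fixed with 3% paraformaldehyde/0.02% glutaraldehyde, permeabilized in −20 °C methanol, blocked with 1% BSA. Stained with mouse monoclonal anti-tubulin plus FITC secondary, then confocal imaging of microtubule network integrity. Nocodazole and taxol (2.5 µM) run as controls; untreated cells as baseline.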

Experiment [4] has as its system MCF7. Briefly: Cell cycle arrest in human MCF7 cells assessed as accumulation at G0 phase after 48 hrs using FITC/propidium iodide staining by flow cytometry. Format: functional, cell-based. The procedure, abridged:
(§3)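 MCF7 cells in 6-well plates were exposed for 48 h, harvested with trypsin–EDTA, and fixed in ice-cold 70% ethanol at 4 °C for 30 min. They were then stained with a propidium iodide solution containing trisodium citrate and Triton X-100 for 30 min in the dark. DNA content was read by flow cytometry on 20,000 events, and cells were scored by cell-cycle phase from histograms.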
(In general: In flow cytometry, cells or beads pass a laser one at a time.)

The test system of experiment [5] is MCF7. Kind of experiment: Cell cycle arrest in human MCF7 cells assessed as accumulation at G2/M phase after 48 hrs using FITC/propidium iodide staining by flow cytometry. The experiment is classed as functional, cell-based. An outline of the steps: as §3
Experiment [6] concerns MCF7. Kind of experiment: Induction of apoptosis in human MCF7 cells assessed as nuclear condensation at 2 uM after 48 hrs by fluorescence microscopy. The experiment is classed as functional, cell-based. An outline of the steps: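 MCF7 cells on cover slips in 6-well plates treated 48 h at 1–3 µM. Nocodazole and podophyllotoxin (1 µM) served as controls. Fixed in 3% paraformaldehyde/0.02% glutaraldehyde, stained with Hoechst (5 µM, 30 min), washed in PBS and imaged by fluorescence microscopy with DAPI filters. Five fields of view examined.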

For another experiment, the system named is COLO 205. Briefly: Cytotoxicity against human COLO205 cells after 48 hrs by SRB assay. Particulars: COLO 205, 48 h. Format: functional. The procedure, abridged:
as §1

The next experiment deals with PC-3. Kind of experiment: Cytotoxicity against human PC3 cells after 48 hrs by SRB assay. The experiment is classed as functional. The conditions noted are these: PC-3, 48 h. An outline of the steps:
as §1

The subject of experiment [7] is MCF7. Briefly: Cytotoxicity against human MCF7 cells after 48 hrs by SRB assay. Format: functional. The conditions noted are these: MCF7, 48 h. The procedure, abridged:
as §1

The source made the active and inactive calls. The rule behind the calls is not given here. Some results are limits rather than exact numbers.

As to `COc1cc(/C=C/C(=O)N2CCOCC2)ccc1OCCCCOc1cc2c(cc1OC)C(=O)N1CCC[C@H]1C=N2`, the GI50 – broadly, the concentration that inhibits growth by half – in the experiment on A549 came out at 110 nM; with HOP-62, 160 nM; in the experiment with ZR-75-1 it was 150 nM; in the experiment on A2780, 120 nM; with KB, 130 nM; in the experiment on SiHa, 140 nM. The GI50 in experiment [1] was 130 nM; in [2], less than 100 nM; with COLO 205, 120 nM; in the experiment on PC-3, 140 nM; in the experiment on MCF7 [7], 140 nM. Besides, the inhibition (commonly the relative decrease from the control value, in per cent) in the experiment filed under Bos taurus turned out to be 40%. Also, in experiment [3], inhibition was half-maximal at 16400 nM (IC50). Moreover, on Tubulin (Homo sapiens), the inhibition entry was “Active”. Also, the outcome in the experiment on MCF7 [4], with MCF7 [5] and in the experiment on MCF7 [6] was Active.

Values taken from ChEMBL document CHEMBL1240420, “Synthesis and biological evaluation of cinnamido linked pyrrolo[2,1-c][1,4]benzodiazepines as antimitotic agents” (Eur J Med Chem, 2010).
